Measurements collected from several papers.
Protocols differ between the studies behind these lines.
Organism: Mycobacterium tuberculosis
Observed: microbial growth

| Structure (SMILES) | assay | system | conditions | MIC |
| --- | --- | --- | --- | --- |
| CCc1cc(=O)c2c(OCC3CO3)c3ccoc3c(OC)c2o1 (centres unmarked) | resazurin | H37RV | 21 days | 128 mg/L |
| Cc1ccc(CCNc2cc(-c3ccc(C)o3)nc3nncn23)cc1 | – | H37RV | – | 0.36 µM |
| CO[C@H]1/C=C/O[C@@]2(C)Oc3c(C)c(O)c4c(O)c(c(/C=N/N5CCN(C)CC5)c(O)c4c3C2=O)NC(=O)/C(C)=C\C=C\[C@H](C)[C@H](O)[C@@H](C)[C@@H](O)[C@@H](C)[C@H](OC(C)=O)[C@@H]1C | resazurin | H37RV | 21 days | 0.5 mg/L |
| CCc1ccc(CCNc2cc(-c3ccccn3)nc3nncn23)cc1 | – | H37RV | – | 0.12 µM |
| C#CC[N+]1(CC)CCc2c(sc(NC(=O)c3c(F)c(F)c(F)c(F)c3F)c2C(=O)OCC)C1 (centres unmarked) | – | CDC1551 | – | 5.8 µM |
| c1ccc(CCOc2cc(-c3ccccn3)nc3ncnn23)cc1 | – | H37RV | – | > 100 µM |
| CCc1cc(=O)c2c(OCC(O)CN3CCC(C)CC3)c3ccoc3c(OC)c2o1 (centres unmarked) | resazurin | H37RV | 21 days | 32 mg/L |
| COc1ccc(-c2oc3ccc(O)c(CN4CCCCC4)c3c2C(=O)NCc2cn(C[C@H]3O[C@H](O[C@H]4O[C@H](CO)[C@@H](O)[C@H](O)[C@H]4O)[C@H](O)[C@@H](O)[C@@H]3O)nn2)cc1 | – | CDC1551 | – | 0.7 µM |
| CO[C@H]1/C=C/O[C@@]2(C)Oc3c(C)c(O)c4c(O)c(c(/C=N/N5CCN(C)CC5)c(O)c4c3C2=O)NC(=O)/C(C)=C\C=C\[C@H](C)[C@H](O)[C@@H](C)[C@@H](O)[C@@H](C)[C@H](OC(C)=O)[C@@H]1C | resazurin | H37RV | 7 days | 0.1 mg/L |
| FC(F)(F)c1ccc(CCNc2cc(-c3ccccn3)nc3nnc(C4CC4)n23)cc1 | – | H37RV | – | 42 µM |
| CC[C@@H](CO)NCCN[C@@H](CC)CO | resazurin | H37RV | 21 days | 0.25 mg/L |
| O=c1[nH]c2nc(-c3cccnc3)sc2c(=O)n1O | – | – | – | > 100 µM |
| NNC(=O)c1ccncc1 | resazurin | H37RV | 5 days | 0.03 mg/L |
| [H]/N=C(/N)N[C@H]1[C@H](O)[C@@H](O)[C@H](O[C@@H]2O[C@@H](C)[C@](O)(C=O)[C@H]2O[C@@H]2O[C@@H](CO)[C@H](O)[C@@H](O)[C@@H]2NC)[C@@H](N/C(N)=N\[H])[C@@H]1O | resazurin | H37RV | – | 0.43 µM |
| Cc1ccc(CCNc2cc(-c3nccs3)nc3nncn23)cc1 | – | H37RV | – | 32 µM |
| CCc1cc(=O)c2c(O)c3ccoc3c(OC)c2o1 | resazurin | – | 21 days | 128 mg/L |
| NC(=S)NN=Cc1ccc(OC(=O)CN2C(=O)CSC2=O)c(Cl)c1 | resazurin | H37RV | – | 5.17 µM |
| FC(F)Oc1ccc(CCNc2cc(-c3ccccn3)nc3nncn23)cc1 | – | H37RV | – | 1.1 µM |
| COc1c(N2C[C@@H]3CCCN[C@@H]3C2)c(F)cc2c(=O)c(C(=O)O)cn(C3CC3)c12 | – | H37RV | – | 0.13 µM |
| NNC(=O)c1ccncc1 | resazurin | H37RV | 21 days | 0.0625 mg/L |
| Clc1ccc(CCNc2cc(-c3ccccn3)nc3nnc(C4CC4)n23)cc1 | – | H37RV | 5 days | 17 to 50 µM |
| CC(=O)NC[C@H]1CN(c2ccc(N3CCOCC3)c(F)c2)C(=O)O1 | resazurin | H37RV | 21 days | 0.003 mg/L |
| O=c1[nH]c2nc(-c3ccccc3)sc2c(=O)n1O | – | – | – | 12.8 µM |
